Active and inactive are the calls of the source. The rule behind the calls is not given here.
Tests used:
Cannabinoid receptor 2 = Cannabinoid receptor 2 (Homo sapiens, UniProt P34972); experiment: Non-competitive antagonist activity at human CB2R expressed in CHO cell membranes assessed as N-cycloheptyl-1,2-dihydro-1-(4-fluorobenzyl)-6-methyl-2-oxo-5-phenyl-pyridine-3-carboxamide Emax at 300 nM preincubated with compound for 30 mins followed by GTPgammaS addition and measured after 90 mins by [35S]GTPgammaS assay (reference value: -49.9%); assay type: functional; conditions: Membrane, filed as antagonist, time 120.0 min
Method in brief: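 hCB2 membranes from stably transfected CHO cells (10 µg) pre-incubated 30 min with antagonist, then an inverse-agonist concentration series added. Buffer: 50 mM Tris-HCl, 3 mM MgCl2, 0.2 mM EDTA, 100 mM NaCl, 0.5% fatty-acid-free BSA, pH 7.4, with 10 µM GDP and 0.1 nM [35S]GTPγS. Incubated 90 min at 30 °C, then filtered. Non-specific binding measured with 10 µM GTPγS. Emax given with 95% CI; at least 3 experiments, each in triplicate.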

[1] = target: Cannabinoid receptor 1 (Rattus norvegicus) (UniProt P20272); experiment: Agonist activity at CB1R in Sprague-Dawley rat hippocampal synaptosomes assessed as inhibition of 4-AP evoked glutamate release at 10 uM preincubated for 8 mins followed by 4-AP addition by HPLC analysis; assay type: subcellular; conditions: Hippocampus, filed as agonist
Method in brief: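 Rat (male Sprague Dawley, 200-250 g) hippocampal synaptosomes from Percoll gradient, superfused at 37 °C (0.5 ml/min); 4-AP 600 μM for 2 min. Compounds and antagonists (SR141716A, SR144528, 1 μM) added 8 min before 4-AP and kept during it; basal effects tested by 2-min exposure alone. Endogenous glutamate by HPLC as pmol/mg protein; overflow = stimulated minus basal in control chambers; n = 3–9, triplicate.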

Mus musculus = experiment: Antiinflammatory activity in MOG (35 to 55 residues)/pertussis toxin-induced experimental autoimmune encephalomyelitis C57BL/6J mouse model assessed as improvement in early stage disease severity at 10 mg/kg, ip dosed once daily for 20 days starting from day 10 to 16 post immunization and measured at day 2 to 4 post treatment; assay type: functional, organism-based; conditions: time 2-4 day
Method in brief: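 Active EAE in mice: 200 µg MOG35-55 in CFA (4 mg/ml M. tuberculosis) s.c. at hips and tail root, plus pertussis toxin 300 ng i.p. after immunization and 48 h later. Daily i.p. dosing (DMSO vehicle) for 20 days from each mouse's onset (day 10–16); onset = day 1. Daily clinical score; multiple t-tests with Holm-Sidak.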

Chain of Cannabinoid receptor 1 (Rattus norvegicus) (P20272 whole entry, the tested form may be a part): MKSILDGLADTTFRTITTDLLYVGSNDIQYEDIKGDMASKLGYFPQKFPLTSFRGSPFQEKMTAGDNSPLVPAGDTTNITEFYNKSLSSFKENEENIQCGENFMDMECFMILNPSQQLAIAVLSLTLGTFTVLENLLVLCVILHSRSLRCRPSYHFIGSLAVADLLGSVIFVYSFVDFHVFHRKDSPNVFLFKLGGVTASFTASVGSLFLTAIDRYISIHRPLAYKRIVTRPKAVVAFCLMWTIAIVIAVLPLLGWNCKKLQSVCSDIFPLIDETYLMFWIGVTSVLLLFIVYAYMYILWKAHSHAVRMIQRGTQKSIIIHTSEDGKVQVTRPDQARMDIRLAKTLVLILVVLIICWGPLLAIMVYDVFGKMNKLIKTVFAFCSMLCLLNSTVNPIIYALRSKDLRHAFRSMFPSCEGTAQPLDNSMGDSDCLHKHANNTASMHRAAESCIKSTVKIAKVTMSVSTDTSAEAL
Chain of Cannabinoid receptor 2 (P34972 whole entry): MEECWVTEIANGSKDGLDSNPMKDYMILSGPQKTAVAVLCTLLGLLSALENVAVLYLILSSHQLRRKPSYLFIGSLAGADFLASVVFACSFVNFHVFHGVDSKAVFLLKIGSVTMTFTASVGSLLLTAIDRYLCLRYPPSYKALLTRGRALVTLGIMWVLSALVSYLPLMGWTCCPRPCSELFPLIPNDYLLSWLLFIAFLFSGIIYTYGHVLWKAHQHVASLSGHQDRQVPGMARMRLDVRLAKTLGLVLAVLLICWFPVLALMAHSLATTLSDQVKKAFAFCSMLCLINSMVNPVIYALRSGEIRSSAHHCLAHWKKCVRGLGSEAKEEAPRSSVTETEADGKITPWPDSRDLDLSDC

SMILES	Emax (Cannabinoid receptor 2) [%]	Activity [1]	Activity (Mus musculus)
COc1ccc(-c2cc(C(=O)NC3CCCCCC3)c(=O)n(Cc3ccc(F)cc3)c2C)cc1	-28.6		
Cc1c(Br)cc(C(=O)NC2CCCCCC2)c(=O)n1Cc1ccc(F)cc1		Active	Active

Source: ChEMBL document CHEMBL4706601, “The endocannabinoid system dual-target ligand N-cycloheptyl-1,2-dihydro-5-bromo-1-(4-fluorobenzyl)-6-methyl-2-oxo-pyridine-3-carboxamide improves disease severity in a mouse model of multiple sclerosis” (Eur J Med Chem, 2020)
